# From PubChem BioAssay
# This is a sample that favours compounds with a hit; in the whole collection about 8.4% have one here.
# PostGolgi ctrl = inhibits growth of the yeast control strain. 5% of 98,000 active. inhibition, % at 10 µM. AID 738. efflux-deficient yeast background strain, growth absorbance A615, 16 h
# tolC growth inh = E. coli tolC mutant growth inhibition. E. coli BW25113 tolC mutant growth, OD615. growth inhibition, % at 10 µM (by protocol). 2.2% of 65,000 active. AID 573;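 active = growth inhibition at or above a cutoff equal to the mean over every tested compound plus 3 SD, cut at about 60% in these data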;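 note: growth measured after 20 h incubation at 37 °C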
#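 Assay system: tolC-deleted E. coli BW25113. Medium: kanamycin-containing LB broth (50 µg/mL). Dosing: 10 µM final, single dose. Timing: bacterial growth with compound for 20 h at 37 °C. Detection: A615 absorbance measurement. Read-out basis: growth inhibition in percent.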
# E coli WT exp = blocks growth of wild type E. coli BW25113. OD600 absorbance. growth inhibition, % at 100 µM. 0.15% of 98,000 active;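 active = growth inhibition above about 50% at one test dose, limit read from the data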;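 note: growth measured after 20 h incubation at 37 °C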
# PostGolgi yeast = growth inhibition of a yeast mutant, post-Golgi transport screen; AID 739; post-Golgi transport phenotypic cell assay; inhibition, % at 10 µM; 0.9% of 98,000 active;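 note: yeast cells grown in 1536-well plates; yeast grown about 18 h at 30C before absorbance read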
# Cav3 T inh = blocks human Cav3.2 T-type calcium channel | O95180 | Cav3.2-expressing cells, Fluo-4 calcium fluorescence FDSS; hits give low values | B-score at 10 µM | 4% of 100,000 active | AID 449739;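 active = single-dose well whose peak fluorescence ratio is a statistical outlier from its plate by either plate-standardised score or position-corrected B-score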
# * hit, by the source's call; · = not tested or not shown. Cut-off read from the data, not from the text of the source, unless noted: active = inhibition above about 30%; inactive = the rest.
SMILES,PostGolgi ctrl,tolC growth inh,E coli WT exp,PostGolgi yeast,Cav3 T inh
O=C(Cc1cccc2ccccc12)N/N=C/c1ccc(Sc2nc3ccccc3s2)o1,35*,·,-12,7,-3
Cn1c(C(=O)OC(C(=O)NC2CCCCC2)c2cccnc2)cc2sccc21 (stereo not drawn),12,·,-3,4,-0.98
CC1CCc2nn(CC(=O)NC3CCCC(C)C3C)cc2C1 (stereo not drawn),17,-5,4,7,-0.76
COc1ccc(CC(=O)N2CCN(c3ccc(C4=NNC(=O)CC4C)cc3)CC2)cc1 (stereo not drawn),17,·,-1,-3,·
COc1ccc(OC)c(C2C(C(=O)Nc3nc4ccccc4s3)=C(C)NC3=C2C(=O)CCC3)c1 (stereo not drawn),17,·,-4,-1,-7.5*
CS(=O)(=O)c1nc(-c2ccc(Br)cc2)cc(-c2ccccc2)c1C#N,74*,·,-8,10,1.1
CC(=O)c1ccc(NC(=O)Nc2cccc(Cl)c2)cc1,14,·,52*,5,-2.7
O=C(CCNc1ccc(Cl)c(C(F)(F)F)c1)c1ccco1,16,57,13,-5,-5.1*
Cc1oc2c(c1C(=O)NCc1cc(C(=O)O)co1)CCCC2,0,-15,-3,4,0.17
Cc1cc(C)n(-c2nc(NCCC(C)C)c3c4c(sc3n2)COC(C)(C)C4)n1,33*,·,-2,-5,·
O=C(NCCO)c1ccccc1O,5,·,2,23,0.0076
CC1=C(C(=O)Nc2ccccc2)C(c2ccco2)C(C#N)=C(SCC(=O)OC(C)C)N1 (stereo not drawn),27,50,-13,3,-4.9*
Cc1cc(NC(=O)CSc2cn(CCNC(=O)c3ccc(Cl)cc3)c3ccccc23)no1,5,6,-2,-7,-6.1*
CCc1ccc(NC(=O)CSc2nnc(Cc3cccn3C)n2-c2ccc(OC)cc2)cc1,2,35,-18,-2,-5.4*
Clc1ccccc1OCc1nc(-c2ccncc2)no1,11,7,11,1,2
O/N=C/c1ccccc1OCc1ccc(Cl)cc1,77*,·,0,7,-2.2
CCOC(=O)c1cnn(-c2nc3sc4c(c3c(=O)[nH]2)CCCC4)c1N,·,94*,·,·,·
Cc1cc(Cl)c(OCCCNCc2ccccc2)c(Br)c1,8,·,57*,-2,-2.6
O=C(CNCC1CCCCC1)Nc1ccccc1N1CCCCC1,18,·,14,2,-7.1*
Nc1c(C(=O)c2ccc(Br)s2)oc2ccccc12,37*,4,4,2,-0.65
Fc1cccc(-c2cc3nc(-c4ccccc4)cc(N4CCC5(CC4)OCCO5)n3n2)c1,·,·,·,·,0.52
CCOC(=O)C(NC(C)=O)C(OC(C)=O)c1cccc(N(CCO)CCO)c1 (stereo not drawn),7,-22,-3,6,-0.024
Cc1ccc(C)c(N2CCN(CC(=O)Nc3ccc([N+](=O)[O-])cc3C(=O)Nc3ccccc3F)CC2)c1,38*,·,-7,-5,-1.2
CCOC(=O)C(CC)Sc1nnc(COc2ccc(C)cc2)n1-c1ccccc1 (stereo not drawn),·,·,·,·,-7.3*
COC(=O)c1ccc(NC(=O)CSc2nnc(-c3ccccc3)n2C)cc1,·,·,·,·,0.86
SMILES,PostGolgi ctrl,tolC growth inh,E coli WT exp,PostGolgi yeast,Cav3 T inh
CCOc1ccc(C(=O)Nc2ccccc2N2CCOCC2)cc1,33*,·,1,-5,-0.38
CCn1cc(SCC(=O)N2CCc3ccccc32)c2ccccc21,21,·,-19,8,-4.4
Cc1cc(C)n(-c2nc3sc4c(c3c(=O)[nH]2)CCCC4)n1,98*,·,-4,99*,·
O=C(NCCc1ccccc1)c1cccnc1N1CCCCCC1,8,21,-6,2,0.61
Cc1ccc(C)c(N2CCN(C(=O)CC3Sc4ccccc4NC3=O)CC2)c1 (stereo not drawn),10,24,-11,-1,-6.9*
O=C(Nc1ccccc1C(=O)O)c1cccc(F)c1,·,·,·,·,-0.41
Cc1sc2nc(SCc3nnc(-c4cccs4)o3)n(C3CCCC3)c(=O)c2c1C,30*,14,-14,26,-3.5
CCCSC1=C(C#N)C(c2ccccc2C)CC(=O)N1 (stereo not drawn),11,-3,5,0,0.45
COc1ccc(/C=N/NC(=O)C(=O)N2CCN(c3ccccc3OC)CC2)cc1,2,·,7,0,0.07
Cc1ccc(N(C(=O)Cc2c[nH]c3ccccc23)C(C(=O)NC2CCCCC2)c2ccco2)cc1 (stereo not drawn),20,·,-12,5,-4.8*
Cc1cccc(Oc2ncnc3onc(C)c23)c1C,-3,·,-9,-3,·
COc1cccc(C2NC(CCSC)(C(=O)O)C3C(=O)N(C(C)C)C(=O)C23)c1O (stereo not drawn),40*,-23,-3,-9,0.0044
Cn1c(SCC(=O)N2c3ccccc3Sc3ccc(Cl)cc32)nnc1-c1ccco1,60*,65*,-7,53*,-3.8
C=CCn1c(C)c(C(C)=O)c(N2CCN(c3ccccc3)CC2)nc1=S,3,·,3,-1,-1.6
O=C(COC(=O)CN1C(=O)c2ccccc2C1=O)Nc1ccc(S(=O)(=O)N2CCCC2)cc1,9,·,2,-8,-1.3
Cc1ccc(C2CC(c3cccs3)n3nc(N)nc3N2)cc1 (stereo not drawn),4,20,-7,-3,-0.087
Oc1ccc(Cl)cc1Cc1cc(Cl)ccc1O,·,100*,·,·,-3.3
CCN(CC)S(=O)(=O)c1cccc(-c2nnc(SCC#N)n2Cc2ccccc2)c1,33*,1,8,-4,1.8
O=C(Nc1ccccc1)C1=C(O)CC(c2ccco2)CC1=Nc1ccccc1 (stereo not drawn),31*,12,-1,69*,0.94
CCOC(=O)CN1C=C(c2ccc3ccccc3n2)C(C[N+](=O)[O-])c2ccccc21 (stereo not drawn),6,·,8,6,-4.9*
COc1ccc2[nH]c3c(=O)n(CCCCC(=O)N4CCCC4)c(=S)[nH]c3c2c1,-12,100*,1,4,1.1
COc1ccc(S(=O)(=O)CCC(=O)N(C)c2ccc(OC)cc2OC)cc1,·,·,·,·,0.14
COc1ccc(Cc2nnc(NC(=O)c3c(-c4ccccc4)noc3C)s2)cc1OC,5,22,-4,-1,·
CC(C)N(C(=O)CSc1nc2ccccc2n1Cc1ccc(F)cc1)C(C)C,·,·,·,·,-6.3*
Cc1c(C)n(C(=O)CSc2ncn[nH]2)c2ccccc12,11,-9,-2,-6,-1.5
CC(C)C[C@H]1COCCS(=O)(=O)N1Cc1cccc(F)c1,·,·,·,·,0.015
